Source: PubChem BioAssay (several laboratories)
An excerpt weighted towards active compounds, which were near 4.9% of everything screened.
FLuc act counter = affects firefly luciferase, flagging false hits in luciferase stimulation screens. P08659. ATPlite luciferase biochemical, luminescence, 10 min; 0 = ATP-free wells, 1 = DMSO control. activation factor at 10 µM. 200,000 tested, under 10 active;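 active means luciferase activation factor, scaled between plate controls, of at least 2 with compound at 10 µM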
Target sequence (P08659 whole entry, looked up): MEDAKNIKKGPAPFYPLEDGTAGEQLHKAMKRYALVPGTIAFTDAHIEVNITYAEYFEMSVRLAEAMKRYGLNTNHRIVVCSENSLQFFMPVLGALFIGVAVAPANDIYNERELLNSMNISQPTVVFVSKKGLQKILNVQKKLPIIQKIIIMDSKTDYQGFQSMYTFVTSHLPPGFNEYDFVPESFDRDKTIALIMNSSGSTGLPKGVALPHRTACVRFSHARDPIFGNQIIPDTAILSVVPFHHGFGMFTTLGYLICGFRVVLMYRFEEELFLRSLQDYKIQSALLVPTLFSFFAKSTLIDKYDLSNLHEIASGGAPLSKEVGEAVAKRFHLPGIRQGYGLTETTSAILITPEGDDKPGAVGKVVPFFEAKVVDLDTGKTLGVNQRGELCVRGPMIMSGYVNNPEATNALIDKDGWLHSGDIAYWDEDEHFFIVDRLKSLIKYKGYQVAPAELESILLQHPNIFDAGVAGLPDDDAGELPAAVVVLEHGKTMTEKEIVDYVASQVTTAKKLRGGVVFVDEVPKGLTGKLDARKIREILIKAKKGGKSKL
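Assay system: Luciferase/luciferin detection reagent, cell-free biochemical luciferase assay / Also added: ATP substrate / Schedule: 10 min at ambient temperature / Measured by: luminescence measurement of luciferase light output / Benchmarks: low control with PBS replacing ATP, high control enzyme plus ATP without compound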
STAT1 blocker = STAT1 signaling inhibition; AID 920; inhibition, % at 5.5 µM; 200,000 compounds, 0.35% hits; NIH 3T3 STAT1-luciferase reporter, IFN-gamma, luminescence;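 active means inhibition above a set limit, the mean inhibition across all tested compounds plus 3 SD, cut at about 34% in these data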
STAT3 inh-1 = reduces IL-6 driven STAT3 reporter signal; 190,000 compounds, 0.89% hits; AID 862; U3A cells, IL-6 STAT3-luciferase reporter, luminescence; host cell line lacks STAT1; inhibition, % at 5.5 µM;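 active means inhibition above the mean inhibition across all screened compounds plus 3 SD, cut at about 44% in these data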
FLuc inhib CS = Photinus pyralis luciferase inhibition counter-screen; P08659; ATPLite firefly luciferase biochemical luminescence, 10 min; 200,000 compounds, 1.5% hits; inhibition, % at 10 µM;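 active means inhibition above about 50% when tested at 10 µM, limit read from the data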
STAT1 activator = increases IFN-gamma driven STAT1 reporter signal. NIH 3T3 STAT1-luciferase reporter, luminescence; 100% = IFN-gamma alone, no compound. activation (% of control), % at 5.5 µM. 200,000 compounds, 2.6% hits. AID 932;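 active means activation above the screen-wide mean activation plus 3 SD, cut at about 130% in these data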
STAT3 activator = STAT3 signaling activation; activation (% of control), % at 5.6 µM; U3A cells, IL-6 STAT3-luciferase reporter, luminescence; 100% = signal with IL-6 EC80 alone; 190,000 compounds, 0.91% hits; AID 871;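 active means activation above the screen-wide mean of compound activation plus 3 SD, cut at about 130% in these data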
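system = STAT3-luciferase reporter U3A cells | reagent = IL-6 stimulus at 33 ng/mL final | timing = 1 h compound pre-exposure, 6 h IL-6 stimulation, 37 °C | measured by = luminescence | evaluation = % activation versus median of IL-6-stimulated wells | control set = IL-6-only wells as 100% reference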
STAT3 inh-2 = STAT3 inhibition, confirmation assay; shares compounds with STAT3 inh-1; U3A cells, IL-6 STAT3 luciferase reporter, luminescence; cell line lacks STAT1; inhibition, % at 5.7 µM; 1,200 compounds, 45% hits; AID 1265;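 active means inhibition above the hit cutoff computed for the primary STAT3 screen, cut at about 44% in these data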
NFkB inh STAT3ct = inhibits NF-kappaB, counter-screen to STAT3 inhibitors. 1,200 compounds, 36% hits. inhibition, % at 5.7 µM. HEK293T NF-kB luciferase reporter, TNF-alpha induced. AID 1308. shares compounds with STAT3 inh-1;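 active means inhibition above the mean of solvent-only control wells plus 3 SD, cutoff set per campaign, cut at about 13% in these data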
STAT1 inh 2 = STAT1 inhibition in STAT3 inhibitor counter-screen; shares compounds with STAT3 inh-1; NIH 3T3 STAT1-luciferase reporter, IFN-gamma induced, luminescence; inhibition, % at 5.7 µM; 1,200 compounds, 27% hits;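 active means inhibition above the mean plus 3 SD of solvent-only control wells, limit set per screening run, cut at about 16% in these data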
Hits are given with their value.

`O=C(/C=C/c1ccccc1)N/C(=C/c1ccccc1)C(=O)NCCCO` gave FLuc act counter inactive, STAT1 blocker inactive, STAT3 inh-1 inactive, FLuc inhib CS inactive, STAT1 activator inactive and STAT3 activator inactive.
For COc1ccc(C(=O)NCc2nnc(SCC(=O)Nc3ccc4c(c3)OCO4)o2)cc1 the results were FLuc act counter inactive, STAT1 blocker inactive, STAT3 inh-1 inactive, FLuc inhib CS inactive, STAT1 activator inactive and STAT3 activator inactive.
For Cc1cc(NC(=O)c2ccc3c(c2)OCCO3)no1 the results were FLuc act counter inactive, STAT1 blocker inactive, STAT3 inh-1 74, FLuc inhib CS 93, STAT1 activator inactive, STAT3 activator inactive, STAT3 inh-2 inactive, NFkB inh STAT3ct inactive and STAT1 inh 2 inactive.
Screening Cc1ccc2nc(-c3ccc(NC(=O)COC(=O)c4ccc(=O)[nH]c4)cc3)sc2c1 returned FLuc act counter inactive, STAT1 blocker inactive, STAT3 inh-1 56, FLuc inhib CS 50, STAT1 activator 135, STAT3 activator inactive, STAT3 inh-2 inactive, NFkB inh STAT3ct inactive and STAT1 inh 2 inactive.
For O=C(/C=C/Nc1ccc(F)cc1F)c1cccs1 the results were FLuc act counter inactive, STAT1 blocker inactive, STAT3 inh-1 66.3, FLuc inhib CS 97.7, STAT1 activator inactive, STAT3 activator inactive, STAT3 inh-2 53.8, NFkB inh STAT3ct 54.8 and STAT1 inh 2 33.3.
Screening Cc1cccc(N2CCN(Cc3cn(C)nc3-c3ccccc3F)CC2)n1 returned FLuc act counter inactive, STAT1 blocker inactive, STAT3 inh-1 inactive, FLuc inhib CS inactive, STAT1 activator inactive and STAT3 activator inactive.
Screening O=C(OCC(=O)N1CCOCC1)c1ccccc1SCC(=O)N1CCCC1 returned FLuc act counter inactive, STAT1 blocker inactive, STAT3 inh-1 inactive, FLuc inhib CS inactive, STAT1 activator inactive and STAT3 activator inactive.
For Cc1ccc(C(=O)Nc2ccc(CC(=O)O)cc2)o1 the results were FLuc act counter inactive, STAT1 blocker inactive, STAT3 inh-1 inactive, FLuc inhib CS inactive, STAT1 activator inactive and STAT3 activator inactive.
For CCOc1ccc(/C=C/C(=O)c2ccc(-c3ccccc3)cc2)cc1 the results were FLuc act counter inactive, STAT1 blocker inactive, STAT3 inh-1 inactive, FLuc inhib CS inactive, STAT1 activator inactive and STAT3 activator inactive.
N/C(=N\OC(=O)c1ccc(Cl)c([N+](=O)[O-])c1)c1ccccn1 was read as FLuc act counter inactive, STAT1 blocker inactive, STAT3 inh-1 inactive, FLuc inhib CS inactive, STAT1 activator inactive and STAT3 activator inactive.
Cc1ccc(N(C(=O)CCl)C(C(=O)NC2CCCCC2)c2cccnc2)cc1C (stereo not given) was read as FLuc act counter inactive, STAT1 blocker inactive, STAT3 inh-1 70.3, FLuc inhib CS inactive, STAT1 activator inactive, STAT3 activator inactive, STAT3 inh-2 101.5, NFkB inh STAT3ct 40.0 and STAT1 inh 2 40.0.
`O=S(=O)(c1ccc2c(c1)OCCO2)N1CCC(c2nc3ccccc3s2)CC1` gave FLuc act counter inactive, STAT1 blocker inactive, STAT3 inh-1 53.4, FLuc inhib CS inactive, STAT1 activator inactive, STAT3 activator inactive, STAT3 inh-2 44.2, NFkB inh STAT3ct inactive and STAT1 inh 2 inactive.
`COc1cccc(NC(=O)Nc2cccs2)c1` gave FLuc act counter inactive, STAT1 blocker inactive, STAT3 inh-1 inactive, FLuc inhib CS inactive, STAT1 activator inactive and STAT3 activator inactive.
Screening O=C(CSc1nnc(-c2ccccc2)o1)Nc1ccccc1F returned FLuc act counter inactive, STAT1 blocker inactive, STAT3 inh-1 45, FLuc inhib CS inactive, STAT1 activator inactive, STAT3 activator inactive, STAT3 inh-2 inactive, NFkB inh STAT3ct inactive and STAT1 inh 2 inactive.
Screening Nc1nc2ccccc2n1C(=O)c1ccc(F)cc1 returned FLuc act counter inactive, STAT1 blocker inactive, STAT3 inh-1 68, FLuc inhib CS 91, STAT1 activator inactive, STAT3 activator inactive, STAT3 inh-2 inactive, NFkB inh STAT3ct inactive and STAT1 inh 2 inactive.
For O=C1CCCC/C1=C/Nc1ccc(C(=O)O)cc1 the results were FLuc act counter inactive, STAT1 blocker inactive, STAT3 inh-1 inactive, FLuc inhib CS inactive, STAT1 activator inactive and STAT3 activator inactive.
For COc1ccc(CNC(=O)C(NC(C)=O)C(=O)Nc2ccc(C(C)C)cc2)cc1 (stereo not given) the results were FLuc act counter inactive, STAT1 blocker inactive, STAT3 inh-1 inactive, FLuc inhib CS inactive, STAT1 activator inactive and STAT3 activator inactive.
`CN(C(=O)COC(=O)c1ccc2ccccc2n1)C1CCS(=O)(=O)C1` (stereo not given) gave FLuc act counter inactive, STAT1 blocker inactive, STAT3 inh-1 inactive, FLuc inhib CS inactive, STAT1 activator inactive and STAT3 activator inactive.
Screening CCOC(=O)c1cnc2ccc(C(=O)OC)cc2c1Nc1cccc(C(=O)O)c1 returned FLuc act counter inactive, STAT1 blocker inactive, STAT3 inh-1 inactive, FLuc inhib CS inactive, STAT1 activator inactive and STAT3 activator inactive.
COc1ccc(-c2c[n+]3c(n2-c2c(C)n(C)n(-c4ccccc4)c2=O)CCCCC3)cc1 was read as FLuc act counter inactive, STAT1 blocker inactive, STAT3 inh-1 inactive, FLuc inhib CS inactive, STAT1 activator inactive and STAT3 activator inactive.
Cc1cccc(N2CCN(C(=O)CN3C(=O)C4CC=CCC4C3=O)CC2)c1C (stereo not given) was read as FLuc act counter inactive, STAT1 blocker inactive, STAT3 inh-1 inactive, FLuc inhib CS inactive, STAT1 activator inactive and STAT3 activator inactive.
Screening Nc1nc2ccccc2n1C(=O)c1ccccc1 returned FLuc act counter inactive, STAT1 blocker inactive, STAT3 inh-1 67, FLuc inhib CS 90, STAT1 activator inactive, STAT3 activator inactive, STAT3 inh-2 inactive, NFkB inh STAT3ct inactive and STAT1 inh 2 inactive.
O=C(c1ccccc1)N1CCC(c2nc(-c3ccc(S(=O)(=O)NCC4CCCO4)cc3)no2)CC1 (stereo not given) was read as FLuc act counter inactive, STAT1 blocker inactive, STAT3 inh-1 69, FLuc inhib CS inactive, STAT1 activator inactive, STAT3 activator inactive, STAT3 inh-2 inactive, NFkB inh STAT3ct 22 and STAT1 inh 2 27.
For S=C(NCC1CCCO1)NC1CC1 (stereo not given) the results were FLuc act counter inactive, STAT1 blocker inactive, STAT3 inh-1 inactive, FLuc inhib CS inactive, STAT1 activator inactive and STAT3 activator inactive.
CCOc1ccc(-n2c(-c3ccc(OC)cc3)c[n+]3c2CCCCC3)cc1 was read as FLuc act counter inactive, STAT1 blocker inactive, STAT3 inh-1 84.6, FLuc inhib CS inactive, STAT1 activator inactive, STAT3 activator inactive, STAT3 inh-2 87.0, NFkB inh STAT3ct 14.6 and STAT1 inh 2 32.6.
